S1P3 antagonist = S1P3 (human) receptor antagonism | Q99500 | CHO S1P3 NFAT-BLA reporter, FRET fluorescence, antagonist mode | inhibition, % at 4.98 µM | 170,000 tested, 0.27% active | AID 485;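 active means inhibition above the plate cutoff, the mean inhibition of test wells on that plate plus 3 SD, cut at about 28% in these data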;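 further: cells challenged with S1P at its EC80 of 0.8 µM; blue over green emission ratio from cleaved BLA substrate after 4 h stimulation; 0% = S1P-stimulated wells and 100% = unstimulated DMSO-only wells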
Target sequence (Q99500 whole entry, looked up): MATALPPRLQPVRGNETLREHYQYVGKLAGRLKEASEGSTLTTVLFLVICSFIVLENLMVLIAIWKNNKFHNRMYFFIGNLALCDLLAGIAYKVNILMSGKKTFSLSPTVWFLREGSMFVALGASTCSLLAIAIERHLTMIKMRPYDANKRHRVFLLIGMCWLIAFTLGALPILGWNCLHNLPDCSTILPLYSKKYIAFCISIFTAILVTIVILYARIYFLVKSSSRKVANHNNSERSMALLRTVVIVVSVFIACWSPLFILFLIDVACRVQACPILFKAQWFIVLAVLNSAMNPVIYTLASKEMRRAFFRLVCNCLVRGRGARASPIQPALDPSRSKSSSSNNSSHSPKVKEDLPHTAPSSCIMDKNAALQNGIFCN
Lmaj promast = inhibitors of Leishmania major promastigote growth. inhibition, % at 10 µM. AID 1063. Leishmania major promastigotes, resazurin fluorescence viability. 200,000 tested, 9% active; in the data active means inhibition above about 50%;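 further: promastigotes grown with compound for 44 hours at 28 °C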
S1P4 antag = blocks the human S1P4 receptor; inhibition, % at 4.98 µM; O95977; 220,000 tested, 0.26% active; S1P4-expressing cells, antagonist mode, reporter read-out; in the data active means inhibition above about 29%;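 further: 0% = wells stimulated with agonist and 100% = vehicle wells without agonist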
Mdm2 ligase inh = inhibitors of human Mdm2 E3 ubiquitin ligase | Q00987 | cell-based MDM2 ubiquitination luciferase reporter, 2 h; 0 = plate control, 100 = twice control, blank-subtracted | signal enhancement, % at 5 µM | 210,000 tested, 0.11% active;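 active means signal enhancement of 30% or more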;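 further: luminescence tracks abundance of the self-degrading MDM2-luciferase fusion protein; higher signal means inhibition of MDM2 E3 ligase activity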
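test system = mammalian cells stably expressing self-ubiquitinating, self-degrading MDM2 E3–luciferase fusion | quantity = 2000 cells/well | incubation = cell settling 4 h, compound treatment 2 h, both 37 °C | signal = luminescence with SteadyLite reagent, 15 min at room temperature | evaluation = % enhancement relative to plate controls after blank subtraction | benchmarks = plate controls and plate blanks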
S1P4 agonist = agonists of human S1P4 receptor. 220,000 tested, 0.35% active. S1P4-expressing cell line, agonist reporter assay. O95977. activation, % at 4.98 µM; in the data active means activation above about 11%;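 further: 0% = DMSO vehicle and 100% = reference agonist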
The depositor's hits bear a star; nt = no result given. Only a selection was taken, and hits are over-represented in it overall.

SMILES	S1P3 antagonist	Lmaj promast	S1P4 antag	Mdm2 ligase inh	S1P4 agonist
CCCOc1cccc(C(=O)NC(=S)Nc2cccc(NC(=O)c3ccccc3Cl)c2)c1	3.7	97.1*	0.2	nt	0.3
Cc1ccc(C(=O)c2cn[nH]c2-c2cc(Cl)ccc2O)cc1	nt	98.4*	1.1	-4.6	-0.2
O=C(O)c1ccccc1C(=O)NNc1cccc(Cl)n1	8.0	3.5	-4.6	-5.2	0.9
COCC(=O)NNC(=S)Nc1cccc(C)c1C	4.5	-10.2	-10.4	-4.6	-0.4
O=C(COC(=O)COc1cccc(Br)c1)Nc1c(Cl)cccc1Cl	7.8	-6.9	-2.5	7.5	-1.6
COc1ccc(N2CCN(CC(O)COc3ccccc3[N+](=O)[O-])CC2)cc1 (stereo not given)	-8.4	92.2*	-20.8	-2.8	3.6
CCOC(=O)c1sc(NC(=O)CCCn2nc([N+](=O)[O-])cc2C)c(C(=O)OCC)c1C	-7.0	8.9	-13.4	7.0	0.8
C/C(=N\NC(=O)COc1ccc(C)cc1Br)c1cc([N+](=O)[O-])cs1	11.4	59.0*	11.5	-11.7	2.1
C(=N\Nc1nc(N2CCCCC2)nc(N2CCCCC2)n1)/c1c[nH]c2ccccc12	17.2	31.9	-10.5	-6.4	0.0
CCCCC(=O)N(Cc1ccc2c(c1)OCO2)Cc1nc2ccccc2c(=O)[nH]1	9.6	-1.4	8.9	5.3	0.7
Cc1cccc(NC(=O)c2ccc([N+](=O)[O-])o2)n1	nt	96.4*	-7.0	-13.5	-0.7
Cc1ccccc1NC(=O)Cc1nc(-c2ccc3ccccc3c2)cs1	-3.1	-3.0	-19.0	-10.2	0.7
CC(C)CC(=O)NC(=S)Nc1ccc(S(=O)(=O)NC(C)(C)C)cc1	-4.0	62.2*	-2.2	-14.6	0.4
COc1ccccc1NC(=O)Nc1ccc(Cc2ccncc2)cc1	2.5	12.2	-13.4	-8.5	0.6
O=C(NC1CCCc2ccccc21)C(Cc1ccccc1)NS(=O)(=O)c1cccs1 (stereo not given)	3.7	77.2*	-11.9	-0.6	3.2
CC(C)(C)NS(=O)(=O)c1ccc(CCC(=O)N2CCCC2)cc1	-21.4	5.4	-5.2	-7.3	0.2
COc1ccc(NS(=O)(=O)c2cc(NC(=O)/C=C/c3cc(OC)ccc3OC)ccc2N2CCCCC2)cc1	13.8	92.1*	-4.1	3.9	0.5
CC1Cc2nc(SCC(=O)Nc3nc4ccccc4s3)n(C)c(=O)c2S1 (stereo not given)	nt	17.1	-21.8	-7.7	-5.6
Cc1cccc(C)c1NC(=O)CCCSc1nnc(-c2ccc(F)cc2)n1-c1ccccc1	-1.6	22.4	-12.6	-10.2	0.0
CC(=O)c1ccc(OCCCC(=O)Nc2cccc(S(=O)(=O)N(C)C)c2)cc1	0.7	58.4*	-9.8	-6.4	1.8
O=c1[nH]c(N/N=C\c2ccc3c(c2)OCO3)nc2ccccc12	14.1	51.2*	13.7	-18.2	-1.4
N#CC1=C(N)Oc2cc3c(cc2C1c1ccc(Cl)cc1)OCO3 (stereo not given)	71.8*	46.8	-1.1	5.4	0.1
CC(C)(C)c1ncc(S(=O)(=O)c2ccc(C(F)(F)F)cn2)c(N)n1	4.9	nt	1.7	-13.8	-0.2
CCOc1ccc(S(=O)(=O)N(C)c2ccc(OCC(=O)NCC3CCCO3)cc2)cc1 (stereo not given)	-3.7	-5.3	-13.0	-1.8	2.1
Cc1nnc(-c2ccc(Oc3ccc(Br)cc3)c([N+](=O)[O-])c2)o1	8.9	-8.9	-16.7	10.5	1.7
SMILES	S1P3 antagonist	Lmaj promast	S1P4 antag	Mdm2 ligase inh	S1P4 agonist
O=C(Nc1ccc2oc(-c3ccccc3Cl)nc2c1)c1ncn[nH]1	-10.8	94.4*	-9.5	-22.7	1.1
O=C(CNC(c1ccccc1)c1ccccc1)Nc1c(F)cccc1F	-3.4	9.7	-43.0	-0.2	0.4
CC1(C)CC(=O)C2=C(C1)N=C1c3ccccc3C(=O)C1C2c1ccc(Cl)cc1 (stereo not given)	nt	93.6*	9.5	-8.4	-0.4
Cc1nc(NC(=O)c2ccccc2)sc1-c1csc(NCCc2ccccc2)n1	nt	100.3*	6.8	4.5	1.4
COc1ccc(C(CC(=O)NC(C)(C)C)n2cccc2)cc1 (stereo not given)	10.0	22.7	-0.8	-8.7	-3.1
CCCCOc1ccc(Br)cc1/C(C)=N/NC1=NCCN1	nt	100.5*	-9.7	-13.2	1.7
COc1ccc(CC(=O)Nc2cccc(-c3nnc(-c4ccc(C)cc4)o3)c2)cc1OC	-11.3	-2.0	-1.6	-10.4	-1.7
CC(Nc1nc(-c2ccccc2)nc2ccccc12)c1ccccc1 (stereo not given)	-6.2	97.6*	-12.7	-15.7	-1.5
COC(=O)C(=CC(=CN(C)C)C=C(C(=O)OC)C(=O)OC)C(=O)OC	-9.4	nt	-1.3	-8.3	-0.6
